{"data": "Measurements pooled from the literature", "organism": "Staphylococcus epidermidis", "effect on": "microbial growth", "note": "Protocols differ between the studies behind these lines."}
{"SMILES": "CC(C)Oc1c(-n2cc(-c3ccc(NC(=O)C(CC(N)=O)NC(=O)c4ccc(NC(=O)c5ccc(C#N)cc5)cc4)cc3)nn2)ccc(C(=O)Nc2ccc(C(=O)O)cc2)c1O (centres unmarked)", "system": "DSM28765", "MIC": "0.125 µg/mL"}
{"SMILES": "NCCCC[C@H](N)C(=O)Nc1ccc(-n2nc(C(F)(F)F)cc2-c2ccc3c(ccc4ccccc43)c2)cc1", "test": "broth dilution", "system": "ATCC35984", "setting": "24 h", "MIC": "4 µg/mL"}
{"SMILES": "O=C(O)CN1C(=O)/C(=C/c2c3ccccc3c(-c3ccc(N(c4ccccc4)c4ccccc4)cc3)c3ccccc23)SC1=S", "test": "broth dilution", "system": "ATCC12228", "MIC": "> 1000 µg/mL"}
{"SMILES": "CC[C@H]1OC(=O)[C@H](C)[C@@H](O[C@H]2C[C@@](C)(OC)[C@@H](O)[C@H](C)O2)[C@H](C)[C@@H](O[C@@H]2O[C@H](C)C[C@H](N(C)C)[C@H]2O)[C@](C)(O)C[C@@H](C)C(=O)[C@H](C)[C@@H](O)[C@]1(C)O", "test": "broth dilution", "system": "12228", "MIC": "0.78 µM"}
{"SMILES": "NCCCC[C@H](N)C(=O)Nc1ccc(-n2nc(C(F)(F)F)cc2-c2ccc3c(c2)Nc2ccccc2S3)cc1", "test": "broth dilution", "system": "ATCC35984", "setting": "24 h", "MIC": "4 µg/mL"}
{"SMILES": "NC[C@H]1O[C@H](O[C@H]2[C@H](O)[C@@H](O[C@H]3O[C@H](CO)[C@@H](O)[C@H](N)[C@H]3O)[C@H](N)C[C@@H]2N)[C@H](N)C[C@@H]1O", "test": "broth dilution", "system": "12228", "MIC": "0.78 µM"}
{"SMILES": "CC(C)Oc1c(NC(=O)c2ccc(NC(=O)c3ccc(NC(=O)[C@H](CC(N)=O)NC(=O)c4ccc(NC(=O)c5ccc(C#N)s5)cc4)cc3)c(OC(C)C)c2O)ccc(C(=O)O)c1O", "system": "DSM28765", "MIC": "≤ 0.03 µg/mL"}
{"SMILES": "CN[C@H](CC(C)C)C(=O)N[C@H]1C(=O)N[C@@H](CC(N)=O)C(=O)N[C@H]2C(=O)N[C@H]3C(=O)N[C@H](C(=O)N[C@H](C(=O)O)c4cc(O)cc(O)c4-c4cc3ccc4O)[C@H](O)c3ccc(c(Cl)c3)Oc3cc2cc(c3O[C@@H]2O[C@H](CO)[C@@H](O)[C@H](O)[C@H]2O[C@H]2C[C@](C)(N)[C@H](O)[C@H](C)O2)Oc2ccc(cc2Cl)[C@H]1O", "test": "broth dilution", "system": "ATCC12228", "MIC": "0.98 µg/mL"}
{"SMILES": "CC(C)Oc1c(NC(=O)c2ccc(NC(=O)[C@H](CC(N)=O)NC(=O)c3ccc(NC(=O)c4ccc(C#N)s4)cc3)cc2)ccc(C(=O)Nc2ccc(C(=O)O)cc2)c1O", "system": "DSM28765", "MIC": "0.5 µg/mL"}
{"SMILES": "O=C(O)CN1C(=O)/C(=C/c2c3ccccc3c(-c3ccc(N(c4ccccc4)c4ccccc4)cc3)c3ccccc23)NC1=S", "test": "broth dilution", "system": "ATCC12228", "MIC": "> 1000 µg/mL"}
{"SMILES": "O=C(Nc1ncc([N+](=O)[O-])s1)C1CCCCC1", "test": "broth dilution", "MIC": "31.3 µM"}
